High-throughput results (PubChem BioAssay)
An excerpt weighted towards active compounds, which were near 2.7% of everything screened.
PAD4 FP inh: PAD4 (human) enzyme inhibition; hit rate 0.41% among 330,000; recombinant PAD4, RCA probe fluorescence polarization; inhibition, % at 6.36 µM; Q9UM07;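 active = percent inhibition above a cutoff equal to the mean of all tested compounds plus 3 SD, cut at about 15% in these data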;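 note: 0% = PAD4 with RCA probe and DMSO and 100% = probe without PAD4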
GSTO1 inh: blocks human GSTO1 in RBBP9 counter-screen; P78417; recombinant GSTO1, activity-based probe fluorescence polarization; inhibition, % at 5.96 µM; hit rate 1.1% among 300,000;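 active = inhibition above the campaign mean inhibition plus 3 SD, cut at about 35% in these data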;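 note: 0% = GSTO1-1 with DMSO and 100% = wells lacking GSTO1-1 enzyme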
RBBP9 inh: inhibitors of human serine hydrolase RBBP9. recombinant RBBP9, FP-Rh probe fluorescence polarization. inhibition, % at 7.94 µM. hit rate 0.2% among 220,000;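 active = inhibition above the campaign mean of all tested compounds plus 3 SD, cut at about 14% in these data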;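 note: plate controls were DMSO wells with RBBP9 for no effect and wells lacking RBBP9 protein for full effect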
Target sequence (O75884 whole entry, looked up): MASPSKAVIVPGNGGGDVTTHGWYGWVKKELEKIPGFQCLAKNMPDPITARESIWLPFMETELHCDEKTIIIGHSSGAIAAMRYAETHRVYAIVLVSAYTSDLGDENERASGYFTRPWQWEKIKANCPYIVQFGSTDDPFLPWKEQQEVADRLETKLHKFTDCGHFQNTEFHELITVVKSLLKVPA
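system = RBBP9 protein | input = RBBP9 at 2.5 µM in dispensed solution, before mixing | measured by = fluorescence polarization (mP), excitation 525 nm, emission 598 nm | incubation = enzyme-compound preincubation 30 min, then probe labeling 45 min, 25 °C | buffer or medium = Tris-NaCl-Pluronic buffer, pH 8.0 | compound = single dose 7.94 µM | also added = FP-Rh probe, 375 nM dispensing solution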
PRMT1 inh: PRMT1 (human) inhibition, primary screen; recombinant PRMT1, activity-based probe fluorescence polarization; Q99873; AID 652257; inhibition, % at 2.79 µM; hit rate 1.3% among 370,000;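 active = inhibition above about 21% made by adding two undisclosed values, limit read from the data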
SIAE primary: human SIAE inhibition, primary screen; SIAE FP-Rh probe binding, fluorescence polarization; Q9HAT2; hit rate 0.69% among 370,000; inhibition, % at 9.66 µM;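 active = inhibition above a cutoff: mean of compounds within the control limits plus 3 SD of those, cut at about 17% in these data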;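 note: 0% = plate median of compound wells and 100% = probe without SIAE protein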
Target sequence (Q9HAT2 whole entry, looked up): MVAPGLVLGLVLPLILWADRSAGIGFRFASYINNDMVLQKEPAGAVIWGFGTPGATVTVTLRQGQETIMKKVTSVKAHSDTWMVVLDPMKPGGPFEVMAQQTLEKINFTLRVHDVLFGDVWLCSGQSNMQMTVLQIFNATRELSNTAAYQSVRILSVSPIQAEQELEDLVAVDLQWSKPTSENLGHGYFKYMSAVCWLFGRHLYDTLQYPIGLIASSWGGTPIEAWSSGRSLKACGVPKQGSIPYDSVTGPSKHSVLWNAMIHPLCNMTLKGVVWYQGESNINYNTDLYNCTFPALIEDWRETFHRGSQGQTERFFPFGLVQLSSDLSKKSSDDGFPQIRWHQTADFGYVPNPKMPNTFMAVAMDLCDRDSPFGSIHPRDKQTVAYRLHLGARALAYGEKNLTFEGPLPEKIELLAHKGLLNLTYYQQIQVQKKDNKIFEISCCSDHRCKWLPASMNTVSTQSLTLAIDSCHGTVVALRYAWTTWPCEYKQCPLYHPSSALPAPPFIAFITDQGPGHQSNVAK
GSTO1 confirm: confirmation of human GSTO1 inhibitors | shares compounds with GSTO1 inh | recombinant GSTO1, probe fluorescence polarization | inhibition, % at 5.96 µM | hit rate 54% among 2,400;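 active = inhibition above the primary screen's cutoff, its mean inhibition plus 3 SD, cut at about 35% in these data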;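 note: loss of polarization as inhibitors block binding of rhodamine sulfonate ester activity probe; 0% = GSTO1 with DMSO and 100% = wells lacking GSTO1 enzyme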
GSTO1 recomb ABPP: inhibitors of recombinant human GSTO1 | shares compounds with GSTO1 inh | gel ABPP SE-Rh probe fluorescence | inhibition, % at 1 µM | hit rate 30% among 130 | AID 463110;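 active = inhibition of the enzyme GSTO1 above about 75%, limit read from the data; inactive = inhibition below that limit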
An asterisk follows results filed as active; · = no result given.

SMILES	PAD4 FP inh	GSTO1 inh	RBBP9 inh	PRMT1 inh	SIAE primary	GSTO1 confirm	others
CC1Oc2cc3oc4c(O)c(O)ccc4c(=O)c3c(O)c2C1(C)C (centres undefined)	-1.8	44.6*	·	·	·	5.7
CCCCCCC1CC(CCc2nc(=S)[nH][nH]2)C(=O)O1 (centres undefined)	2.7	2.6	-11.2	7.6	12.5	·
COC(=O)c1ccc(Cl)c(NC(=O)NC2CCCCC2)c1	2.4	15.7	-0.9	-4.1	-2.8	·
Cc1ccc(N2CC(C(=O)N3CCC4(CC3)CC(=O)c3ccccc3O4)CC2=O)cc1 (centres undefined)	1.0	14.2	·	0.8	8.6	·
CCCn1c(Cc2ccccc2)nnc1SCC(=O)N1CCOCC1	-1.0	-2.3	-1.8	-0.7	-3.0	·
N#CC1(c2nc3ccccc3[nH]2)CC1c1ccc2c(c1)OCO2 (centres undefined)	-2.9	46.0*	-9.7	3.8	2.7	32.6
O=C1NC(=O)/C(=C/c2ccc(-c3cc(C(=O)O)ccc3Cl)o2)S1	-6.3	-71.7	·	6.4	-30.9	·
O=C(c1ccc(Br)o1)N1CCN(c2ccc3nnc(-c4ccccc4)n3n2)CC1	-2.2	39.9*	-7.0	-2.0	12.5	0.0
COc1ccc(C(CC(=O)c2ccc(O)cc2)S(=O)(=O)c2ccc(C)cc2)cc1 (centres undefined)	-1.0	39.6*	-1.6	2.4	-1.6	-5.1
COC(=O)CN1C(=O)C2(C(C#N)=C(N)Oc3c2c(C)nn3-c2ccccc2)c2ccccc21 (centres undefined)	-3.0	41.7*	-9.2	3.3	-2.8	15.1
COC(=O)[C@]12C[C@H](CC(=O)N3CCN(C(=O)c4ccco4)CC3)C(=O)N(CCC3=CCCCC3)C1=C[C@H](C(C)C)O[C@@H]2C1CC1	·	·	·	-4.4	1.7	·
CCc1c(O)nc(SCC(=O)Nc2ccccc2)n(-c2ccccc2)c1=O	5.6	2.8	-5.8	17.5	3.4	·
O=C(CCN1CCN(c2ccccc2)CC1)N/N=C/c1ccc([N+](=O)[O-])o1	-8.5	15.8	-2.4	-0.1	8.8	·
O=C(CSc1nnc(CNc2ccccc2)o1)c1ccc2c(c1)OCCO2	1.1	40.2*	-7.8	0.0	-1.7	30.1
C/C(=N\NC(=O)c1cc(O)cc(O)c1)c1ccc(NC(=O)Cc2ccccc2)cc1	-1.0	37.8*	·	6.6	24.1*	46.7*
Cc1ccc(C(=O)O)cc1NC(=O)C1CCCN1S(=O)(=O)c1cccc2nsnc12 (centres undefined)	-3.2	1.5	-0.9	-2.4	2.5	·
CCn1c(=NC(=O)CSCC(=O)Nc2nccs2)sc2ccccc21	-4.7	0.8	0.3	0.5	1.4	·
O=C(N/N=C/c1ccc(F)cc1)c1cc(-c2ccco2)nc2ccccc12	-1.1	57.3*	-0.3	4.4	9.9	22.5
Cc1ccc(N=Cc2ccc[nH]2)c(O)c1	-17.9	37.6*	-2.7	6.1	-4.2	1.8
CC(NC(=O)c1cccs1)c1ccccc1 (centres undefined)	0.6	63.3*	·	6.1	-9.7	5.2
CCOC(=O)c1c(NC(=O)C2CCCCC2C(=O)O)sc2c1CCCCC2 (centres undefined)	1.2	54.0*	-0.3	2.4	-1.2	46.9*
CCCS(=O)(=O)NC(=O)C1(C)CCCN(C(=O)Cc2ccc3ccccc3c2)C1 (centres undefined)	·	·	·	-2.5	-0.9	·
CN(C)c1nc(Cl)nc(N(C#N)CCOc2ccccc2)n1	-0.6	44.1*	-4.3	-0.1	-1.2	69.0*
COc1cc(S(=O)(=O)N(Cc2cccnc2)Cc2ccco2)ccc1-n1cnnn1	-3.0	39.6*	-3.7	1.7	8.0	3.9
O=C(O)[C@H](Cc1ccccc1)NC(=O)N1CCCCCC1	-1.4	1.5	·	5.1	2.5	·
SMILES	PAD4 FP inh	GSTO1 inh	RBBP9 inh	PRMT1 inh	SIAE primary	GSTO1 confirm	others
C[C@]12C=CC(=O)C=C1CC[C@@H]1C2=CC[C@]2(C)[C@@H](C(=O)CN3CCN(c4cc(N5CCCC5)nc(N5CCCC5)n4)CC3)CC[C@@H]12	-10.8	50.9*	·	4.4	3.1	44.8*
Cc1nnc(N/N=C/c2c(O)n(-c3cccc(C(F)(F)F)c3)c(=O)c3ccccc23)[nH]c1=O	-3.3	39.1*	-1.7	-4.0	7.5	18.6
Cc1cccc(NC(=O)N2C3CCCC2CC(NC(=O)C2CC2)C3)c1 (centres undefined)	-0.2	1.9	·	2.7	1.9	·
CCN(CC)C(=S)Nc1ccc(OC(F)F)cc1	-0.6	13.0	-0.9	-0.3	-1.4	·
Cc1nc(-n2nnc3ccccc32)c2c3c(sc2n1)CCCC3	-3.0	126.9*	1.6	-2.3	2.1	2.6
Cc1ccc(C(=O)OCn2ncc(Cl)c(Cl)c2=O)cc1	19.7*	45.2*	-8.3	2.0	0.8	45.8*
CCCNC(=O)COC(=O)c1c2c(nc3ccccc13)CCC2	4.5	46.9*	·	3.4	-2.7	1.8
Cc1ccc(C)n1-c1ccc(N(C)C)cc1	0.0	46.0*	-2.2	18.6	9.2	5.9
Nc1nc(O)c(N=Nc2ccc(S(N)(=O)=O)cc2)c(=O)[nH]1	·	·	·	5.4	-2.4	·
COC(=O)c1nn(-c2ccc(OC)cc2)c(=O)cc1NN	-10.6	31.9	5.9	0.2	5.7	·
CC(C)OCCCNC1=C(Cl)C(=O)c2ccccc2C1=O	-10.9	63.9*	-3.6	0.6	-5.2	8.9
O=C(OCC(=O)N1CCCC1=O)c1nc(Cl)c(Cl)c(Cl)c1Cl	-5.2	39.9*	·	3.5	-8.5	24.1
Cc1nnc2c(SC(C)C)nc3ccccc3n12	-0.2	41.6*	·	-3.3	-3.6	5.3
CC1(c2ccccc2)NC(=O)N(CC(=O)NC(=O)NCc2ccco2)C1=O (centres undefined)	1.7	3.6	-3.8	1.6	-2.5	·
COc1ccccc1-n1ccnc(SCC(=O)NCc2ccccc2)c1=O	4.3	2.9	·	20.0	0.9	·
COCc1cc(C)nc(SCC(=O)c2ccc(O)c(O)c2)c1C#N	0.3	47.6*	-11.2	6.2	2.6	14.3
CCc1ccc(C2NC(C(=O)O)CS2)cc1 (centres undefined)	·	·	1.7	·	·	·
Cc1cc(C(=O)N/N=C/c2cc([N+](=O)[O-])ccc2O)c2ccccc2n1	-2.5	1.3	-8.9	4.4	-9.6	·
CCCCC(=O)Nc1sc2c(c1C#N)CC(C)(C)OC2	2.5	3.1	-9.0	-3.3	0.0	·
O=C(c1ccc(S(=O)(=O)N2CCOCC2)cc1)N1CCN(c2cccc(Cl)c2)CC1	2.5	6.8	-3.2	0.1	3.1	·
CCCCNC(=O)Oc1cc(CCl)on1	-0.6	83.0*	5.0	·	·	91.1*	GSTO1 recomb ABPP=21.0
Cc1coc2c1C(=O)C(=O)c1c-2ccc2c(C)cccc12	-4.0	97.4*	·	·	·	57.3*
N#CC1(C#N)OC12CCS(=O)(=O)c1ccccc12 (centres undefined)	·	·	·	6.4	-2.0	·
CC(=O)Oc1ccc(N(C(C)=O)S(=O)(=O)c2cccs2)c2ccccc12	-5.4	51.8*	-6.2	10.9	-4.6	13.5
O=C(NC1CCCCC1NC(=O)c1ccco1)c1ccco1 (centres undefined)	-1.1	-0.6	-6.9	-2.9	9.3	·
